Experimental findings from ChEMBL document CHEMBL1127301, “Carbonyl-containing bisphosphonate esters as novel antiinflammatory and antiarthritic agents” (1994) are described below.

Common to all, as to type: functional
Test [1] deals with Mus musculus. The test is described as follows: Decreased wet tissue weight of DTH-GRA from mice was determined after (sc) administration of a dose of 100 mg/kg after 9 days. As to conditions: for inhibition in vivo at 100 mg/kg: Mus musculus, sc, 216 h. A digest of the protocol: (§1)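 Groups of 10 female CF-1 mice (25 g) were sensitized sc over the inguinal node with mBSA/Freund's incomplete adjuvant/dextran. Three weeks later, two 6 mm hydroxyapatite discs soaked in mBSA (30 mg/mL) were implanted sc in the dorsum. Drug was given sc in the scruff. After 9 days, granulomas were excised and wet/dry weights compared with vehicle controls as percent inhibition.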

The subject of test [2] is Mus musculus. The test is described as follows: Decreased wet tissue weight of DTH-GRA from mice was determined after (sc) administration of a dose of 50 mg/kg. The gist of the method: (§2)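 Groups of 10 female CF-1 mice (25 g) sensitized sc over the inguinal lymph node with mBSA emulsion (saline, Freund's incomplete adjuvant, dextran). Three weeks later, two hydroxyapatite discs (6 mm) soaked in mBSA (30 mg/mL saline) implanted sc bilaterally in the dorsum. Compound given sc in scruff of neck in saline vehicle. Granulomas excised after 9 days; wet and dry weights expressed as percent inhibition versus vehicle-dosed controls.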

For test [3], the system named is Mus musculus. The test is described as follows: Decreased wet tissue weight of DTH-GRA from mice was determined after (sc) administration of a dose of 200 mg/kg. A digest of the protocol: as §2
Test [4] has as its system Mus musculus. The test is described as follows: Decreased dry tissue weight of DTH-GRA from mice was determined after (sc) administration of a dose of 50 mg/kg. The gist of the method:
as §2

Test [5] relates to Mus musculus. The test is described as follows: Decreased wet tissue weight of DTH-GRA from mice was determined after (sc) administration of a dose of 25 mg/kg. A digest of the protocol: as §2
In test [6] the test system is Mus musculus. Nature of the test: Decreased dry tissue weight of DTH-GRA from mice was determined after (sc) administration of a dose of 25 mg/kg. A digest of the protocol:
as §2

The subject of test [7] is Mus musculus. Nature of the test: Decreased dry tissue weight of DTH-GRA from mice was determined after (sc) administration of a dose of 100 mg/kg. A digest of the protocol:
as §2

In test [8] the test system is Mus musculus. Nature of the test: Decreased wet tissue weight of DTH-GRA from mice was determined after (sc) administration of a dose of 100 mg/kg. The gist of the method: as §2
For test [9], the system named is Mus musculus. Nature of the test: Decreased dry tissue weight of DTH-GRA from mice was determined after (sc) administration of a dose of 200 mg/kg. The gist of the method: as §2
The test system of test [10] is Mus musculus. Nature of the test: Decreased dry tissue weight of DTH-GRA from mice was determined after (sc) administration of a dose of 100 mg/kg after 9 days. Conditions: 216 h. A digest of the protocol: as §1
For test [11], the system named is Mus musculus. The test is described as follows: Compound was tested for the suppression of Antigen-Induced Arthritis in mice after 28days, at a dose of 100 mg/kg administered subcutaneously. Conditions: sc, 672 h, route subcutaneous. A digest of the protocol:
(§3)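 mBSA-sensitized mice were boosted after 7 days and, 14 days later, challenged intraarticularly with 200 μg mBSA in saline in the left rear stifle. Drug in sterile saline was given sc in the scruff from day 0 on a 5-of-7-day regimen to day 28. H&E sagittal joint sections were graded 1–5 for inflammation, pannus, and cartilage/bone erosion; results are percent inhibition.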

Test [12] deals with Mus musculus. Nature of the test: Compound was tested for the suppression of Antigen-Induced Arthritis in mice after 28days, which were dosed 100 mg/kg subcutaneously. Conditions: sc, 672 h, route subcutaneous. The gist of the method: as §3
Test [13] deals with Mus musculus. The test is described as follows: Compound was tested for the suppression of Antigen-Induced Arthritis in mice after 28days, at a dose of 100 mg/kg administered subcutaneously; p<0.001. Conditions: sc, 672 h, route subcutaneous. A digest of the protocol:
as §3

Test [14] relates to Mus musculus. The test is described as follows: Compound was tested for the suppression of Antigen-Induced Arthritis in mice after 28days, at a dose of 10 mg/kg administered subcutaneously. As to conditions: sc, 672 h, route subcutaneous. A digest of the protocol:
as §3

Test [15] relates to Mus musculus. The test is described as follows: Compound was tested for the suppression of Antigen-Induced Arthritis in mice after 28days, which were dosed 100 mg/kg subcutaneously;. As to conditions: sc, 672 h, route subcutaneous. The gist of the method:
as §3

In test [16] the test system is Mus musculus. Nature of the test: Compound was tested for the suppression of Antigen-Induced Arthritis in mice after 28 days, at a dose of 25 mg/kg administered subcutaneously. Conditions: sc, 672 h, route subcutaneous. A digest of the protocol: as §3
Test [17] concerns Mus musculus. Nature of the test: Decreased dry tissue weight of DTH-GRA from mice was determined after (sc) administration of a dose of 10 mg/kg after 9 days. The gist of the method:
as §1

In test [18] the test system is Mus musculus. The test is described as follows: Compound was tested for the suppression of Antigen-Induced Arthritis in mice after 28 days, at a dose of 50 mg/kg administered subcutaneously. As to conditions: sc, 672 h, route subcutaneous. The gist of the method: as §3
Test [19] deals with Mus musculus. Nature of the test: Decreased wet tissue weight of DTH-GRA from mice was determined after (sc) administration of a dose of 10 mg/kg after 9 days. A digest of the protocol:
as §1

Test [20] deals with Mus musculus. Nature of the test: Compound was tested for the suppression of Antigen-Induced Arthritis in mice after 28 days, which were dosed 10 mg/kg subcutaneously. As to conditions: sc, 672 h, route subcutaneous. The gist of the method: as §3

Where “and” joins values, the source holds several entries; their conditions need not be identical. Identical values can stand only once.

As usually defined, the inhibition in vivo is how much of the control response was suppressed. Broadly, the Inhibition is the drop in the measured response relative to a control, in per cent.

Consider `CCOP(=O)(OCC)C(CC1C(=O)c2ccccc2SC1C)P(=O)(OCC)OCC` (centres undefined), for which the inhibition in vivo at 100 mg/kg in the test on Mus musculus [1] came out at 33%.
For the molecule `CCOP(=O)(OCC)C(CC1Sc2ccccc2C1=O)P(=O)(OCC)OCC` (centres undefined), the inhibition in vivo at 100 mg/kg with Mus musculus [1] is 27%.
The same measure, in the same setting: for `CCOP(=O)(OCC)C(CC1Cc2ccccc2C1=O)P(=O)(OCC)OCC` (centres undefined) the value was 0%; for `CCOP(=O)(OCC)C1(P(=O)(OCC)OCC)CC(C(=O)c2ccccc2)=NN1`, 31%.
Same read-out and setting: with `CCOP(=O)(OCC)C(C[C@H]1C(=O)c2ccccc2O[C@H]1c1ccccc1)P(=O)(OCC)OCC` the figure was 0%.
`O=P(O)(O)C(Cl)(Cl)P(=O)(O)O` [CLODRONIC ACID]: the inhibition in vivo at 50 mg/kg in the test with Mus musculus [2] stood at 48%; in the test with Mus musculus [4], 47%. Besides, the results for the inhibition in vivo at 200 mg/kg in the test on Mus musculus [3] and with Mus musculus [9] were 55% and 59%, respectively. For the same molecule, the inhibition in vivo at 100 mg/kg stood at 45% with Mus musculus [1], 63% in the test with Mus musculus [7], 61% in the test with Mus musculus [8] and 50% in the test on Mus musculus [10]. Further, the inhibition in vivo at 25 mg/kg with Mus musculus [5] and in the test with Mus musculus [6] was 45% in each case.
As to `CCOP(=O)(OCC)C(C[C@@H]1C(=O)c2ccccc2O[C@H]1c1ccccc1)P(=O)(OCC)OCC`, at 100 mg/kg the inhibition in vivo with Mus musculus [1] was 67%.
Still for that read-out and setting: with `CCOP(=O)(OCC)C(CC(C(=O)Nc1ccccc1)C(=O)c1ccccc1)P(=O)(OCC)OCC` (centres undefined) the figure was 3%.
With `CCOP(=O)(OCC)C(CC1CSc2ccc(C)cc2C1=O)P(=O)(OCC)OCC` (centres undefined), the inhibition in vivo at 100 mg/kg worked out at 28% in the test on Mus musculus [1] and 21% in the test with Mus musculus [11].
In the test on Mus musculus [1], `CCOP(=O)(OCC)C(CC(C#N)c1cccc2ccccc12)P(=O)(OCC)OCC` (centres undefined) had an inhibition in vivo at 100 mg/kg of 0%.
As to `CCOP(=O)(OCC)C(CC1C(=O)c2ccccc2OC1c1ccccc1)P(=O)(OCC)OCC` (centres undefined), the inhibition in vivo at 100 mg/kg in the test on Mus musculus [1] was determined as 46%; in the test with Mus musculus [12], 21%; with Mus musculus [10] it was 47%.
On to `CCOP(=O)(OCC)C(CC1CCCC(c2ccccc2)C1=O)P(=O)(OCC)OCC` (centres undefined), for which the inhibition in vivo at 100 mg/kg in the test on Mus musculus [1] was found to be 50%.
Regarding `CCOP(=O)(OCC)C(CC(C(=O)OC)c1ccccc1)P(=O)(OCC)OCC` (centres undefined), the inhibition in vivo at 100 mg/kg is 38% with Mus musculus [13] and 8% in the test on Mus musculus [1].
Take `CCOP(=O)(OCC)C(CC(C#N)c1ccccn1)P(=O)(OCC)OCC` (centres undefined): at 10 mg/kg the inhibition in vivo in the test on Mus musculus [14] was 2%.
`CCOC(=O)C(CC(P(=O)(OCC)OCC)P(=O)(OCC)OCC)C(=O)c1ccccc1` (centres undefined): the inhibition in vivo at 100 mg/kg in the test with Mus musculus [1] came out at 77%.
Consider `CCOP(=O)(OCC)C(CC1CCCC(C)C1=O)P(=O)(OCC)OCC` (centres undefined), for which the inhibition in vivo at 100 mg/kg came out at 25% with Mus musculus [1] and 46% in the test on Mus musculus [15].
As for `CCOP(=O)(OCC)C(CC(C(=O)OC)c1ccccc1O)P(=O)(OCC)OCC` (centres undefined), testing at 100 mg/kg in the test on Mus musculus [1] gave an inhibition in vivo of 5%.
Same read-out and setting: with `CCOP(=O)(OCC)C(CC1COc2ccccc2C1=O)P(=O)(OCC)OCC` (centres undefined) the figure was 67%; with `CCOP(=O)(OCC)C(CC(C#N)c1cccs1)P(=O)(OCC)OCC` (centres undefined), 40%.
In the test with Mus musculus [16], `CCOP(=O)(OCC)C(CC(C(=O)c1ccccc1)c1ccccc1)P(=O)(OCC)OCC` (centres undefined) returned an inhibition in vivo at 25 mg/kg of 55%. The Inhibition with Mus musculus [1] (100 mg/kg) was 51% and 44% and 35%; in the test on Mus musculus [17], 57% and 48% and 38%. Moreover, the inhibition in vivo at 100 mg/kg in the test with Mus musculus [1] is 48%; in the test on Mus musculus [12] it was 52%. The molecule also registered an inhibition in vivo at 50 mg/kg with Mus musculus [18] of 53%.
In turn, `CCOP(=O)(OCC)C(CC(C(=O)c1ccc(OC)cc1)c1ccccn1)P(=O)(OCC)OCC` (centres undefined) showed an inhibition in vivo at 100 mg/kg in the test on Mus musculus [1] of 34%.
As for `CCOP(=O)(OCC)C(CC(=O)C(=O)c1ccccc1)P(=O)(OCC)OCC`, the Inhibition in the test with Mus musculus [19] was 56% and 49% and 43% and 28%; in the test with Mus musculus [17] it was 45% and 54% and 49% and 38% and 27%. For the same molecule, the inhibition in vivo at 100 mg/kg in the test with Mus musculus [1] came to 49%. Moreover, 10 mg/kg produced 12% inhibition in vivo in the test on Mus musculus [20].
